Experimental data from paper PMC12138178 (The New Phytologist, 2025).

Tests used:
MpPR10.5 protein [1] = molecular target: T1, MpPR10.5 protein (Marchantia polymorpha, UniProt A0A2R6WRE7); test: Intrinsic tryptophan fluorescence binding assay
T1 sequence (A0A2R6WRE7 1-149): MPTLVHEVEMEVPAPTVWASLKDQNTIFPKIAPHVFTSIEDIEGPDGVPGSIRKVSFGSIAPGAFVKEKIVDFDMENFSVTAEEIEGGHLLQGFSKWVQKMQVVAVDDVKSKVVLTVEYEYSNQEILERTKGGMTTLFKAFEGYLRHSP
In short: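 His-SUMO-tagged PR10 protein, expressed in E. coli Rosetta-Gami 2 and purified by IMAC and size exclusion, used at 1.1 μM in 20 mM Tris pH 8.5, 200 mM NaCl. DMSO stocks of test compound at eight levels (0–20 mM or 0–4 mM) were diluted 10× in buffer and added. Incubated 5 min at 22°C. Excitation 280 nm, emission 340 nm. Six replicates; buffer controls subtracted. |ΔF|/F0 versus concentration was fitted to a one-site specific binding model to give Kd.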

MpPR10.5 protein [2] = molecular target: T1, MpPR10.5 protein; test: Naringenin chalcone oxidation assay; format: physicochemical; conditions: pH 7.5, 30 min
In short: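 Run in 20 mM Tris pH 7.5 or 8.5 with 200 mM NaCl, either as buffer alone or with 15 μM His-SUMO-tagged PR10 protein. A blank was recorded first. Test compound was added from a 1.4 mM DMSO stock to 10 μM final. UV–Vis spectra (190–840 nm, 1 cm path) were taken every 1 min for 30 min, following the 377 and 322 nm peaks.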

SMILES	affinity for MpPR10.5 (in words) (MpPR10.5 protein [1])	Kd (MpPR10.5 protein [1]; Kd (dissociation constant), His-SUMO-MpPR10.5 fusion protein, 20 mM Tris pH 8.5, 200 mM NaCl, 22°C, nd = not detected) [µM]	stability under the experimental conditions (absorption peak at 322 nm) (MpPR10.5 protein [2])
O=C(/C=C/c1ccc(O)c(O)c1)c1ccc(O)cc1O [Butein]	high affinity	–	–
O=C(O)/C=C/c1ccccc1 [Cinnamic acid]	very low affinity	> 119	–
O=C(/C=C/c1ccc(O)cc1)c1ccc(O)cc1O [Isoliquiritigenin]	high affinity	–	–
O=C1C[C@@H](c2ccc(O)cc2)Oc2cc(O)cc(O)c21 [Naringenin]	–	–	remained completely stable
O=C(CCc1ccc(O)cc1)c1c(O)cc(O)cc1O [Phloretin]	high affinity	–	–
O=C(O)C=Cc1ccc(O)cc1 [p-Coumaric acid]	no affinity	–	–
